In PubChem BioAssay AID822 (SRMLSC, 2007):
Calls of active or inactive are those of the source.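 How the source made its calls: active means half-maximal effective dose for blocking growth of human endothelial cells at most 100 µM; inactive means the rest.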

Tested on: not listed separately
Experiment: HUVEC proliferation inhibition, dose response, cell-based, ATP luminescence (AID 822);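 further: cells exposed to compound for 72 h before the ATP read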;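 on viability: 100% = median luminescence of untreated cell-only control wells on each plate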
Settings: HUVEC proliferation, viability ATP luminescence; at 20 µM (top of the series)
In short: (§1)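 Test system: HUVEC; Input: 1250 HUVEC cells seeded per well; Doses: 0.039–20 µM, 0.2% DMSO; Evaluation: % viability versus median cell-only wells, EC50 from 4-parameter fit; Medium: EBM plus 2% FBS; Incubation: compound treatment 72 h, 37 °C; Signal: luminescent ATP measurement with CellTiter-Glo reagent; Plate: collagen-coated multiwell plates.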
In the case of `CC1(C)CSC(=S)N1S(=O)(=O)c1ccccc1`, the viability is reported as 99.8% (inactive).
In the case of `O=C(Nc1cccnc1)c1ccc(Oc2ccccc2)cc1`, the viability is reported as 108% (inactive).
With `Cc1cc(Cl)ccc1OCCCC(N)=O` the viability was 94% (inactive).
For `CC1(C)Cc2ccccc2C(NNC(=O)c2ccccn2)=N1`, the viability was 93.7% (inactive).
In the case of `Cc1nc2ccccc2n1CCc1nc2c3ccccc3nc(SCC(=O)NCc3ccco3)n2n1`, the viability is reported as 86.4% (inactive).
With `CNC(=O)Cn1c(=O)n(C)c2ccccc21` the viability was 91.8% (inactive).
In the case of `COc1ccccc1N1CCN(C(=O)c2ccc(Br)s2)CC1`, the viability is reported as 97.5% (inactive).
For `Cc1cc(C(=O)Nc2nc3ccc(S(C)(=O)=O)cc3s2)c(C)o1`, the viability was 82.9% (inactive).
For `O=C(Nc1nc(NC(=O)c2ccco2)n(-c2ccccc2)n1)c1ccccc1`, the viability was 84.5% (inactive).
With `N#CCC(=O)Nc1ncn(Cc2ccccc2Cl)n1` the viability was 95.8% (inactive).
In the case of `CC1(C)CC(NC(=O)c2coc(=O)c(Br)c2)CC(C)(C)N1`, the viability is reported as 81% (inactive).
For `Cc1nn(C)c(C)c1NC(=O)CSc1nc(C2CC2)nc2c1cnn2-c1ccccc1`, the viability was 101% (inactive).
For `O=C(CCSc1ccc(Cl)cc1)N1CCN(c2ncccn2)CC1`, the viability was 94.5% (inactive).
In the case of `CCCS(=O)(=O)N1CCC(C(=O)N2CCC3(CC2)OCCO3)CC1`, the viability is reported as 99.1% (inactive).
With `Cc1ccc(NC(=O)c2c(O)c3ccccc3n(C)c2=O)nc1` the viability was 101% (inactive).
With `Cn1c(=O)c2cc(NCc3ccccc3)nnc2n(C)c1=O` the viability was 92.6% (inactive).
With `CN1C(=O)C(O)(CC(=O)c2cccc(-n3cccc3)c2)c2ccccc21` (centres undefined) the viability was 84.7% (inactive).
With `CCOC(=O)c1ccc(NC(=O)c2c(C)[nH]c(C(=O)OCC)c2C)cc1` the viability was 96.7% (inactive).
With `Brc1cccc(-c2nnc3sc(CNC4CCCC4)cn23)c1` the viability was 84% (inactive).
For `OC1(Cc2ccn[nH]2)CCCCC1`, the viability was 93.6% (inactive).
In the case of `CCOC(=O)c1c(NC(=O)C2COc3ccccc3O2)sc(C(C)=O)c1C` (centres undefined), the viability is reported as 112% (inactive).
In the case of `CN(CCO)c1cc(Sc2nc3ccccc3s2)c2nonc2c1[N+](=O)[O-]`, the viability is reported as 85.4% (inactive).
For `Clc1ccc(-c2nc(NCCN3CCOCC3)c3ccccc3n2)cc1`, the viability was 86% (inactive).
For `Cc1cc(NC(=O)c2cccc(S(=O)(=O)N3CC(c4ccccc4)CC3=O)c2)no1` (centres undefined), the viability was 91.3% (inactive).
With `Cc1sc2nc(SCC(=O)NCc3ccco3)n(CCc3ccccc3)c(=O)c2c1C` the viability was 91.5% (inactive).
For `CCOc1ccc(-c2nn3c(-c4ccccc4)nnc3s2)cc1`, the viability was 83.3% (inactive).
In the case of `O=C(CN1CCN(S(=O)(=O)c2ccc(F)cc2)CC1)Nc1ccc2c(c1)OCO2`, the viability is reported as 116% (inactive).
In the case of `Nc1nc2ccccc2n1/N=C/c1ccc(-c2ccccc2)o1`, the viability is reported as 90.9% (inactive).
With `COc1cccc2c(C)nc(Nc3nc(CSc4nnc(C)s4)cc(=O)[nH]3)nc12` the viability was 101% (inactive).
For `Cn1c(=O)c2c(ncn2CC(=O)Nc2nc(-c3ccccc3Cl)cs2)n(C)c1=O`, the viability was 89.5% (inactive).
In the case of `Cc1cc(C(=O)OC(C)C(=O)Nc2cccc(S(=O)(=O)N3CCOCC3)c2)c(C)o1` (centres undefined), the viability is reported as 101% (inactive).
For `Cn1nnc(NC(=O)CSc2ccc(Cl)cc2)n1`, the viability was 103% (inactive).
In the case of `COc1ccccc1NC(=O)C1C2C=CC(O2)C1C(=O)O` (centres undefined), the viability is reported as 94.6% (inactive).
For `O=C(Nc1ccc(-c2nc3c(ccc4ccccc43)o2)cc1)c1ccco1`, the viability was 90% (inactive).
For `CCOc1ccc(NS(=O)(=O)c2ccc(OCC(=O)NCCCOC)cc2)cc1`, the viability was 94.4% (inactive).

Tested on: HUVEC proliferation, viability ATP luminescence
Experiment: as above
Settings: not given
In short: as §1
With `COc1ccc(-c2cn3c(C)c(C(=O)Nc4cccc(NC(C)=O)c4)sc3n2)cc1` the EC50 was 12.1 µM.
Compound `O=C1C=C(c2ccc(Cl)cc2)C(=O)N1Nc1ccccc1` has an EC50 of 10.7 µM.
In the case of `CCOC(=O)N1CCC(c2cc(=O)n3[nH]c(C)c(-c4ccc(F)cc4)c3n2)CC1`, the EC50 is reported as 6.46 µM.
`CCCCN(Cc1ccco1)C(=O)c1cc2c(=O)[nH]c3ccc(C)cc3c2s1` gave an EC50 of 4.57 µM.
`CCC(C)NC(=O)c1c(N)n(/N=C/c2cccnc2)c2nc3ccccc3nc12` (centres undefined) showed an EC50 of 12.6 µM.
Work on `C=CCN1C(=Nc2cccnc2)SCC1(O)c1ccc(C)cc1` (centres undefined) yielded an EC50 of 11.2 µM.
With `Cc1ccc(S(=O)(=O)c2c(C)nn(C(C)(C)C)c2OC(=O)c2cccs2)cc1` the EC50 was 8.95 µM.
For `Cc1cc(C)c2c(=O)n(CC(=O)NCCCN3CCN(c4ccccc4F)CC3)sc2n1`, the EC50 was 12.3 µM.
In the case of `COc1ccc2c(c1)c1nc3ccccc3nc1n2CC(=O)OC(C)C`, the EC50 is reported as 11.3 µM.
For `Oc1c(CN2CCN(c3ccccn3)CC2)cc(Cl)c2cccnc12`, the EC50 was 7.42 µM.
For `O=c1/c(=C/c2ccco2)sc2n1CN(c1cccc(Br)c1)CN=2`, the EC50 was 15.7 µM.
`CCn1c2c(c3cc(Br)ccc31)CCC/C2=N\O` showed an EC50 of 15.2 µM.
`Cn1cc(SCC(=O)Nc2nc3ccccc3s2)c2ccccc21` gave an EC50 of 6.29 µM.
`Cc1cccnc1Nc1nc(-c2ccc(O)cc2O)cs1` gave an EC50 of 10.3 µM.
